Experimental data as given in PubChem BioAssay.
Activity calls are given as the source filed them. Unless noted, no stated cut-off is given here; in the data, active means inhibition above about 30%; inactive means the rest.

Experiments:
[1] = Her2 expression decrease, cell viability multiplex – SKBR3 breast tumor cells, AlphaScreen, ATP viability, primary screen (AID 461;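 active means Her2 level under about 52% in both replicate screens, with viability over 70% of control, limit read from the data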;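 on Her2 level: lower value means less Her2 protein in the cells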;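 on viability: percent of carrier control wells set as 100% viability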); conditions: SKBR3 Her2 protein level, 18-24 h, measured here: SKBR3 viability, ATP luminescence, at 10 µM
[2] = molecular target: Receptor tyrosine-protein kinase erbB-2 (Homo sapiens) (UniProt P04626); assay: as above; conditions: 18-24 h, at 10 µM, stronger effect = lower value
[3] = reduced viability of SK-BR-3 breast cancer cells – cell-based, 24 h, human, pilot screen (AID 572;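 active means viability at or below 10% of carrier control in both of two separate runs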;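 further: compound exposure lasted between 18 and 24 h rather than exactly 24 h; 100% = carrier-treated control wells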); conditions: SK-BR-3 viability, CellTiter-Glo luminescence, at 10 µM, stronger effect = lower value
[4] = HUVEC growth inhibition – cell-based, human, primary screen (AID 575;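 active means viability at or below 30% in both replicate assays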;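 further: 100% = median of untreated cell wells with 0.1% DMSO on each plate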); conditions: HUVEC proliferation, CellTiter-Glo luminescence, 72 h; at 10 µM; stronger effect = lower value
Procedure, shortened: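 Material: primary human umbilical vein endothelial cells / Schedule: 72 h exposure, 37 °C, 5% CO2, 30 min RT equilibration / Signal: ATP-based CellTiter-Glo luminescent read / Read-out basis: percent of median DMSO-control luminescence / Control set: 32 DMSO-only cell-control wells (high), 32 MePR drug-control wells (low) per plate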

[5] = H69AR cell proliferation blockers – human, duplicate replicates, primary screen (AID 580;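 active means viability at or under a set limit in both replicates, limit being median viability minus 3 SD, cut at about 48% in these data, passing the limit was not always enough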;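 further: 100% = mean luminescence of untreated wells and 0% = no signal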); conditions: H69AR lung tumor cells viability, ATP luminescence, 72 h; at 10 µM; stronger effect = lower value
[6] = MRP1 drug-resistance reversers in H69AR cells – cell-based, doxorubicin co-treatment, pilot screen (AID 601;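 active means viability loss from added drug above about 55%, and viability with drug at most 40%, in both replicates, limit read from the data, passing the limit was not always enough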); conditions: CellTiter-Glo, 72 h, at 10 µM; for differential viability (reversal): stronger effect = higher value
[7] = yeast transport mutant growth inhibition pilot in 384-well plates, post-Golgi transport modulator project (AID 636; in the data active means inhibition above about 31%); conditions: absorbance 615 nm, about 18 h, stronger effect = higher value
[8] = growth suppression of yeast trafficking mutant, preliminary HTS, modulators of trafficking downstream of Golgi apparatus project, 1536-format plate, OD 615 nm (AID 637); conditions: yeast transport mutant growth, absorbance 615 nm, 18 h; stronger effect = higher value
[9] = H69AR cells + 2 uM doxorubicin, measured here: viability with 2 uM doxorubicin, stronger effect = lower value
[10] = H69AR cells, compound alone cytotoxicity

Chain of Receptor tyrosine-protein kinase erbB-2 (Homo sapiens) (P04626 whole entry, looked up): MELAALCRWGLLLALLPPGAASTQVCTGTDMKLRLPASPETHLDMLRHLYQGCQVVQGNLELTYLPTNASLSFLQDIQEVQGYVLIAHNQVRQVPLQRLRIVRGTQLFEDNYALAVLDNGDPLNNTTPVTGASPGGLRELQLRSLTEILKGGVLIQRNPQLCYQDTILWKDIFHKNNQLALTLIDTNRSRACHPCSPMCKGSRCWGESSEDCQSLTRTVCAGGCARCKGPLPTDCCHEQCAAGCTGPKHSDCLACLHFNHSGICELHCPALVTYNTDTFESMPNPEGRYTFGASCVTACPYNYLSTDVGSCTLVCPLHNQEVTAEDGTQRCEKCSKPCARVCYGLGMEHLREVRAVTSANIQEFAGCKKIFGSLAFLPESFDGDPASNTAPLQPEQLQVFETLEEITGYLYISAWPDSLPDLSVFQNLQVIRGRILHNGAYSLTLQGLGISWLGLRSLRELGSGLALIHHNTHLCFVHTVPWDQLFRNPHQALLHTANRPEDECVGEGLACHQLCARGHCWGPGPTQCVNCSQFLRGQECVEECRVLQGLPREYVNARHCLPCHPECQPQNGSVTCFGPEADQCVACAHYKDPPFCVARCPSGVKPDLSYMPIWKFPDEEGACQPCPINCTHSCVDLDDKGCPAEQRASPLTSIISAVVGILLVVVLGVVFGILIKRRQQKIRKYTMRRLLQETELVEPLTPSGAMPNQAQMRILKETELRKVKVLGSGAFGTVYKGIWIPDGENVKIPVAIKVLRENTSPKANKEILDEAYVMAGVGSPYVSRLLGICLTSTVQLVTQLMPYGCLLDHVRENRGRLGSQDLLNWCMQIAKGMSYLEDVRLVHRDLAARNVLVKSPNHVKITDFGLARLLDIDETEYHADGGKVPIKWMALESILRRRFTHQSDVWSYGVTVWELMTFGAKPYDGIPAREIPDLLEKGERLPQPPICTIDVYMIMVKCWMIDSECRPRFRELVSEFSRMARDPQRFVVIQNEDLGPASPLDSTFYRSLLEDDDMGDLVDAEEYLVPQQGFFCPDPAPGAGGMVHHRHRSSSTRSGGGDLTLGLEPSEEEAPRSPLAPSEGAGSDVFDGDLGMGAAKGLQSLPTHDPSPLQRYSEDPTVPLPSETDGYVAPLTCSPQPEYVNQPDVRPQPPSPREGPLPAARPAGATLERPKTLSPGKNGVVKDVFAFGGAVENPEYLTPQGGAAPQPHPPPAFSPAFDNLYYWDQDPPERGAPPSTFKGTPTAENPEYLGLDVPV

Row | SMILES | viability [1] [%] | Her2 level [2] | viability [3] | viability [4] | viability [5] | differential viability (reversal) ([6]; H69AR cells + 2 uM doxorubicin) | viability [6, 9] [%] | viability [6, 10] [%] | inhibition [7] | inhibition [8]
1 | CCC(=NC(C)c1ccccc1)c1c(O)n(C)c(=O)n(C)c1=O (stereo not given) | 94 | 88% (inactive) | 94% (inactive) | 72.8% (inactive) | 90.7% (inactive) | -14.2% (inactive) | 105 | 90.7 | -2.89% (inactive) | 6.39% (inactive)
2 | CCOc1ccc2ccccc2c1/C=N/n1cncn1 | 99.5 | 101% (inactive) | 99.5% (inactive) | 87% (inactive) | 92.3% (inactive) | -11.2% (inactive) | 103 | 92.3 | -5.53% (inactive) | 1.64% (inactive)
3 | Cc1ccc(-n2nc(-c3cccs3)cc2C(=O)NCC2CCCO2)c(C)c1 (stereo not given) | 122 | 100% (inactive) | 122% (inactive) | 71.3% (inactive) | 86.5% (inactive) | -14% (inactive) | 100 | 86.5 | -4.67% (inactive) | -6.72% (inactive)
4 | O=c1c2cc(N3CCOCC3)ccc2[nH]c(=S)n1CCCN1CCCC1 | 89 | 78% (inactive) | 89% (inactive) | 86% (inactive) | 100% (inactive) | 14.6% (inactive) | 85.4 | 100 | -5.41% (inactive) | 6.89% (inactive)
5 | CC(C)(C)OC(=O)NCCc1nnc(SCC(=O)c2ccc(Cl)cc2)o1 | 97.5 | 106% (inactive) | 97.5% (inactive) | 93.1% (inactive) | 105% (inactive) | 13% (inactive) | 92.4 | 105 | -0.78% (inactive) | -3.83% (inactive)
6 | CC1(C)OC(=O)C(=CNc2ccccc2)C(=O)O1 | 98 | 94% (inactive) | 98% (inactive) | 98.7% (inactive) | 108% (inactive) | 10.9% (inactive) | 97.2 | 108 | 0.39% (inactive) | 0.18% (inactive)
7 | CS(=O)(=O)N1CCCC(C(=O)NCc2ccccc2Cl)C1 (stereo not given) | 99 | 89% (inactive) | 99% (inactive) | 107% (inactive) | 86.5% (inactive) | -4.79% (inactive) | 91.3 | 86.5 | -1.3% (inactive) | -0.95% (inactive)
8 | O=C(OCc1ccc2c(c1)OCO2)c1ccc(S(=O)(=O)N2CCCCC2)cc1 | 75.5 | 84% (inactive) | 75.5% (inactive) | 57.9% (inactive) | 81.9% (inactive) | 0.615% (inactive) | 81.3 | 81.9 | -0.77% (inactive) | -2.5% (inactive)
9 | COC(=O)c1ccccc1NC(=O)C1CC(=O)N(c2ccc(F)cc2)C1 (stereo not given) | 121 | 77% (inactive) | 121% (inactive) | 108% (inactive) | 96% (inactive) | 15.5% (inactive) | 80.6 | 96 | -6.4% (inactive) | 2.13% (inactive)
10 | O=C(COC(=O)C1CC(=O)N(c2ccccc2)C1)c1ccccc1 (stereo not given) | 99.5 | 107% (inactive) | 99.5% (inactive) | 101% (inactive) | 86.6% (inactive) | -9.89% (inactive) | 96.5 | 86.6 | 4.1% (inactive) | -6.67% (inactive)
11 | COC(=O)c1[nH]c2cc(OC)ccc2c1NC(=O)CN1CCOCC1 | 116 | 90.5% (inactive) | 116% (inactive) | 95% (inactive) | 94.3% (inactive) | 3.07% (inactive) | 91.3 | 94.3 | 0% (inactive) | -4.19% (inactive)
12 | C=CCOc1nc(N(C)C)nc(N(C)C)n1 | 92.5 | 87% (inactive) | 92.5% (inactive) | 93.9% (inactive) | 98.2% (inactive) | 9.33% (inactive) | 88.8 | 98.2 | -4.67% (inactive) | 1.31% (inactive)
13 | NC(=O)C(Cc1ccccc1)NS(=O)(=O)c1ccc(N2CCCC2=O)cc1 (stereo not given) | 90.5 | 92% (inactive) | 90.5% (inactive) | 108% (inactive) | 101% (inactive) | 10.9% (inactive) | 90 | 101 | -3.87% (inactive) | 1.48% (inactive)
14 | CC(=O)N1CCC2(CC1)CC(=O)c1cc(OCC(=O)NCc3ccc(C)cc3)ccc1O2 | 97 | 84% (inactive) | 97% (inactive) | 99.4% (inactive) | 90% (inactive) | -0.255% (inactive) | 90.3 | 90 | -2.76% (inactive) | 0.91% (inactive)
15 | CCOc1ccc(NC(=O)CN(C)CC(=O)NC2CCCc3ccccc32)cc1OCC (stereo not given) | 83 | 88.5% (inactive) | 83% (inactive) | 100% (inactive) | 89.9% (inactive) | -7.38% (inactive) | 97.3 | 89.9 | -0.38% (inactive) | 0.33% (inactive)
16 | COc1cc(OC)c(NC(=O)c2ccco2)cc1Cl | 121 | 81.5% (inactive) | 121% (inactive) | 92.1% (inactive) | 84.7% (inactive) | -12.1% (inactive) | 96.9 | 84.7 | -3.95% (inactive) | 0% (inactive)
